Laboratory results: publication PMC3866226 (Molecular pharmaceutics, 2013)
Where “and” joins values, the source holds several entries; their conditions need not be identical. Identical values can stand only once. Entries after “also recorded” stand apart in the source; their conditions may differ. Bridge positions count the residues as written; N and C are the ends. Square brackets hold non-standard residues; d marks the D form. Peptide text beside a SMILES is read from it.

Assays:
B16/F1 melanoma cells [1] = experiment: Cellular internalization; type: cell-based, murine; details: after 20 min of incubation at 25 °C, acid wash pH 4.5, n=3
Summary of the method: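 Cells at 2.5×10^5/well were grown overnight at 37 °C and washed with binding medium (MEM, 25 mM HEPES pH 7.4, 0.2% BSA, 0.3 mM 1,10-phenanthroline). They were incubated at 25 °C with ~200,000 cpm HPLC-purified radiopeptide for 20–120 min (n=3). Membrane-bound activity was stripped with 40 mM sodium acetate pH 4.5/0.9% NaCl/0.2% BSA. Cells were lysed in 1 N NaOH for 5 min; both fractions were gamma-counted.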

B16/F1 melanoma cells [2] = experiment: Cellular efflux; type: cell-based, murine; details: loaded 2 h at 25 °C, then 2 h of incubation in the culture medium
Summary of the method: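 B16/F1 cells were seeded at 2.5×10^5/well and grown overnight at 37 °C. They were loaded with radiopeptide for 2 h at 25 °C and rinsed twice with ice-cold PBS. Release into culture medium was then monitored. At 20, 40, 60, 90 and 120 min, surface-bound and intracellular radioactivity were collected separately and gamma-counted.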

[3] = test system: B16/F1 melanoma-bearing C57 mice; experiment: Melanoma imaging by small animal SPECT/CT; type: in vivo, mouse; details: 2 h post-injection of 7.4 MBq via tail vein
[4] = test system: B16/F1 melanoma-bearing C57 mice; experiment: Biodistribution in B16/F1 melanoma-bearing C57 mice; type: in vivo, mouse
Summary of the method: (§1)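 Female C57 mice bore subcutaneous right-flank tumours from 1×10^6 B16/F1 cells (~0.2 g at 10 days). Radiopeptide, 0.037 MBq in pH 7.4 saline, went in via tail vein. Groups of 4 were killed at 0.5, 2, 4 and 24 h; tumours and organs were weighed and gamma-counted. Blood was taken as 6.5% body weight. Blockade: co-injected 10 µg (6.1 nmol) unlabeled NDP-MSH, 2 h. Results as %ID/g or %ID, mean ± SD, n=4.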

[5] = as above; type: in vivo, mouse; details: female, C57, mouse, iv, 0.037 MBq, total radioactivity
Summary of the method: as §1

[6] = test system: B16/F1 melanoma-bearing C57 mice; experiment: Urinary metabolites by radio-HPLC; type: in vivo, mouse; details: urine at 2 h post-injection of ~3.7 MBq via tail vein
[7] = test system: B16/F1 melanoma-bearing C57 mice; experiment: Effect of L-lysine co-injection on renal and tumor uptake; type: in vivo, mouse; details: 2 h post-injection, 15 mg L-lysine
Summary of the method: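 Groups of 4 tumour-bearing C57 mice received 0.037 MBq radiopeptide mixed with 15 mg L-lysine via injection. Mice were killed at 2 h, and tumours and organs were weighed and gamma-counted. Uptake with versus without L-lysine was compared by unpaired Student's t-test, significance p<0.05.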

With CC(C)[C@H](NC(=O)[C@@H]1CCCN1C(=O)[C@H](CCCNC(=N)N)NC(=O)[C@H](CS)NC(=O)[C@H](Cc1c[nH]c2ccccc12)NC(=O)[C@H](CCCNC(=N)N)NC(=O)[C@@H](Cc1ccccc1)NC(=O)[C@H](Cc1c[nH]cn1)NC(=O)[C@H](CCC(=O)O)NC(=O)[C@H](CS)NC(=O)[C@H](CS)NC(=O)[C@H](CCCCN)NC(=O)[C@@H]1CC(=O)N[C@@H](CCCNC(=N)N)C(=O)N[C@@H](C(C)C)C(=O)N[C@@H](CC(=O)O)C(=O)N[C@H](Cc2ccc(O)cc2)C(=O)N1)C(N)=O [^99mTc-RVD-Lys-(Arg^11)CCMSH, metal not drawn] (RVD[dY]DKCCEH[dF]RWCRPV-NH2; lactam N-5) the “Activity internalized in the cells” value (B16/F1 melanoma cells [1]) was about 72%, the “Activity remained inside the cells (cellular efflux)” value (B16/F1 melanoma cells [2]) was 70% and the “Visualization of flank B16/F1 melanoma lesions by SPECT/CT” value [3] was “clearly visualized”. The “Renal uptake as % of the renal uptake of ^99mTc-RTD-Lys-(Arg^11)CCMSH” value (“Renal uptake as %” for short) ([4]; 0.5 h post-injection) was 62%, the “Renal uptake as %” value ([4]; 2 h post-injection) was 70% and the “Uptake ratio Tumor/Blood” value ([4]; 2 h post-injection, NDP blockade) was 2.75. The “Renal uptake as %” value ([4]; 4 h post-injection) was 70%, the tissue uptake at 0.5 h ([5]; blood) was 1.5 ± 0.52 %ID/g and the tissue uptake at 2 h ([5]; blood) was 0.49 ± 0.05 %ID/g. It also gave a tissue uptake at 4 h ([5]; blood) of 0.54 ± 0.45 %ID/g, a tissue uptake at 24 h ([5]; blood) of 0.07 ± 0.02 %ID/g and a tissue uptake at 0.5 h ([5]; bone) of 1.6 ± 0.73 %ID/g. It also gave a tissue uptake at 2 h ([5]; bone) of 0.57 ± 0.08 %ID/g, a tissue uptake at 4 h ([5]; bone) of 0.54 ± 0.28 %ID/g and a tissue uptake at 24 h ([5]; bone) of 0.47 ± 0.05 %ID/g. For the same compound, the tissue uptake at 0.5 h ([5]; brain) was 0.15 ± 0.05 %ID/g, the tissue uptake at 2 h ([5]; brain) was 0.04 ± 0.01 %ID/g and the tissue uptake at 4 h ([5]; brain) was 0.02 ± 0.01 %ID/g. For the same compound, the tissue uptake at 24 h ([5]; brain) was 0.03 ± 0.01 %ID/g, the tissue uptake at 0.5 h ([5]; heart) was 0.74 ± 0.43 %ID/g and the tissue uptake at 2 h ([5]; heart) was 0.26 ± 0.15 %ID/g. The tissue uptake at 4 h ([5]; heart) was 0.16 ± 0.03 %ID/g, the tissue uptake at 24 h ([5]; heart) was 0.1 ± 0.07 %ID/g and the tissue uptake dose at 0.5 h ([5]; intestines) was 1.36 ± 0.27 %ID. It also gave a tissue uptake dose at 2 h ([5]; intestines) of 1.59 ± 1.08 %ID, a tissue uptake dose at 4 h ([5]; intestines) of 0.95 ± 0.3 %ID and a tissue uptake dose at 24 h ([5]; intestines) of 0.44 ± 0.22 %ID. It also gave a tissue uptake at 0.5 h ([5]; kidneys) of 90.2 ± 15.4 %ID/g, a tissue uptake at 2 h ([5]; kidneys) of 94 ± 18.3 %ID/g and a tissue uptake at 4 h ([5]; kidneys) of 73.9 ± 3.73 %ID/g. It also gave a tissue uptake at 24 h ([5]; kidneys) of 44.3 ± 12.1 %ID/g, a tissue uptake at 0.5 h ([5]; liver) of 1.86 ± 0.17 %ID/g and a tissue uptake at 2 h ([5]; liver) of 1.4 ± 0.34 %ID/g. For the same compound, the tissue uptake at 4 h ([5]; liver) was 1.59 ± 0.13 %ID/g, the tissue uptake at 24 h ([5]; liver) was 1.21 ± 0.26 %ID/g and the tissue uptake at 0.5 h ([5]; lung) was 2.01 ± 0.97 %ID/g. For the same compound, the tissue uptake at 2 h ([5]; lung) was 0.87 ± 0.4 %ID/g, the tissue uptake at 4 h ([5]; lung) was 0.49 ± 0.43 %ID/g and the tissue uptake at 24 h ([5]; lung) was 0.19 ± 0.1 %ID/g. The tissue uptake at 0.5 h ([5]; muscle) was 11.2 ± 6.02 %ID/g, the tissue uptake at 2 h ([5]; muscle) was 0.17 ± 0.1 %ID/g and the tissue uptake at 4 h ([5]; muscle) was 0.1 ± 0.07 %ID/g. For the same compound, the tissue uptake at 24 h ([5]; muscle) was 0.26 ± 0.02 %ID/g, the tissue uptake at 0.5 h ([5]; pancreas) was 0.62 ± 0.25 %ID/g and the tissue uptake at 2 h ([5]; pancreas) was 0.1 ± 0.02 %ID/g. The tissue uptake at 4 h ([5]; pancreas) was 0.08 ± 0.08 %ID/g, the tissue uptake at 24 h ([5]; pancreas) was 0.18 ± 0.07 %ID/g and the tissue uptake at 0.5 h ([5]; skin) was 9.59 ± 0.62 %ID/g. For the same compound, the tissue uptake at 2 h ([5]; skin) was 0.69 ± 0.18 %ID/g, the tissue uptake at 4 h ([5]; skin) was 0.35 ± 0.08 %ID/g and the tissue uptake at 24 h ([5]; skin) was 0.42 ± 0.27 %ID/g. The tissue uptake at 0.5 h ([5]; spleen) was 0.82 ± 0.43 %ID/g, the tissue uptake at 2 h ([5]; spleen) was 0.4 ± 0.1 %ID/g and the tissue uptake at 4 h ([5]; spleen) was 0.5 ± 0.15 %ID/g. The tissue uptake at 24 h ([5]; spleen) was 0.34 ± 0.06 %ID/g, the tissue uptake at 0.5 h ([5]; stomach) was 1.92 ± 0.53 %ID/g and the tissue uptake at 2 h ([5]; stomach) was 1.21 ± 0.61 %ID/g. It also gave a tissue uptake at 4 h ([5]; stomach) of 0.96 ± 0.27 %ID/g, a tissue uptake at 24 h ([5]; stomach) of 0.4 ± 0.13 %ID/g and a tissue to tissue ratio at 0.5 h ([5]; tumor / blood) of 11.1. It also gave a tissue to tissue ratio at 2 h ([5]; tumor / blood) of 34.9, a tissue to tissue ratio at 4 h ([5]; tumor / blood) of 36.4 and a tissue to tissue ratio at 24 h ([5]; tumor / blood) of 126. For the same compound, the tissue to tissue ratio at 0.5 h ([5]; tumor / kidneys) was 0.19, the tissue to tissue ratio at 2 h ([5]; tumor / kidneys) was 0.18 and the tissue to tissue ratio at 4 h ([5]; tumor / kidneys) was 0.27. For the same compound, the tissue to tissue ratio at 24 h ([5]; tumor / kidneys) was 0.2, the tissue to tissue ratio at 0.5 h ([5]; tumor / lung) was 8.31 and the tissue to tissue ratio at 2 h ([5]; tumor / lung) was 19.7. The tissue to tissue ratio at 4 h ([5]; tumor / lung) was 40.1, the tissue to tissue ratio at 24 h ([5]; tumor / lung) was 46.4 and the tissue uptake at 0.5 h ([5]; tumor) was 16.7 ± 5.31 %ID/g. The tissue uptake at 2 h ([5]; tumor) was 17.1 ± 3.82 %ID/g, the tissue uptake at 4 h ([5]; tumor) was 19.6 ± 4.68 %ID/g and the tissue uptake at 24 h ([5]; tumor) was 8.81 ± 2.13 %ID/g. The tissue to tissue ratio at 0.5 h ([5]; tumor/liver) was 8.98, the tissue to tissue ratio at 2 h ([5]; tumor/liver) was 12.2 and the tissue to tissue ratio at 4 h ([5]; tumor/liver) was 12.3. The tissue to tissue ratio at 24 h ([5]; tumor/liver) was 7.28, the tissue to tissue ratio at 0.5 h ([5]; tumor/muscle) was 1.48 and the tissue to tissue ratio at 2 h ([5]; tumor/muscle) was 101. The tissue to tissue ratio at 4 h ([5]; tumor/muscle) was 196, the tissue to tissue ratio at 24 h ([5]; tumor/muscle) was 33.9 and the dose excreted at 0.5 h ([5]; urine) was 44.5 ± 3.12%. It also gave a dose excreted at 2 h ([5]; urine) of 59.2 ± 9.65%, a dose excreted at 4 h ([5]; urine) of 67.5 ± 10% and a dose excreted at 24 h ([5]; urine) of 76.8 ± 8.21%. For the same compound, the “Remained intact in the urine” value [6] was “Approximately 70%”, the “Transformed to a more hydrophobic compound in the urine” value [6] was 30% and the “Reduction of renal uptake by L-lysine co-injection” value ([7]; versus without L-lysine) was 41% and 40–50%. The “Effect of L-lysine co-injection on tumor uptake” value ([7]; p>0.05) was “didn't affect the tumor uptake; also recorded: without affecting their tumor uptake”.
